From ChEMBL document CHEMBL2016553, “Design and synthesis of 3-(4,5,6,7-tetrahydro-3H-imidazo[4,5-c]pyridin-2-yl)-1H-quinolin-2-ones as VEGFR-2 kinase inhibitors” (Bioorg Med Chem Lett, 2012) come the findings set out here.

The target in series [1] is T1, Vascular endothelial growth factor receptor 2 (Homo sapiens, UniProt P35968). Kind of series: Inhibition of recombinant VEGFR-2 kinase domain by homogeneous time-resolved fluorescence assay.
The target of series [2] is T1, Vascular endothelial growth factor receptor 2. The experiment in a line: Inhibition of VEGFR-2 kinase. The gist of the method:
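HTRF KinEASE assay with recombinant VEGFR-2 kinase domain. Enzyme, ATP and substrate levels were optimised per kit. TR-FRET signal read after detection reagents. IC50 from dose–response curves.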

Series [3] is described as follows: Metabolic stability in human liver microsomes assessed as compound remaining at 10 uM after 30 mins by LC/MS/MS method. In kind it is ADME, Microsome. To be noted: read-out: Stability. In general terms: Liver microsomes are a subcellular fraction often used to study metabolism.
In a further series the target is CYP3A4 (Homo sapiens, UniProt P08684). Kind of series: Inhibition of recombinant human CYP3A4 assessed as remaining activity at 10 uM after 20 mins by fluorescence assay. The class given is ADME. To be noted: read-out: Activity.
The target of a further series is CYP2C19 (Homo sapiens, UniProt P33261). Kind of series: Inhibition of recombinant human CYP2C19 assessed as remaining activity at 10 uM after 20 mins by fluorescence assay. The class given is ADME. To be noted: read-out: Activity.
A further series addresses CYP2C9 (Homo sapiens, UniProt P11712). The experiment in a line: Inhibition of recombinant human CYP2C9 assessed as remaining activity at 10 uM after 20 mins by fluorescence assay. To be noted: read-out: Activity. In kind it is ADME.
In the next series the target is T2, CYP1A2 (Homo sapiens, UniProt P05177).
T2 sequence (P05177 whole entry): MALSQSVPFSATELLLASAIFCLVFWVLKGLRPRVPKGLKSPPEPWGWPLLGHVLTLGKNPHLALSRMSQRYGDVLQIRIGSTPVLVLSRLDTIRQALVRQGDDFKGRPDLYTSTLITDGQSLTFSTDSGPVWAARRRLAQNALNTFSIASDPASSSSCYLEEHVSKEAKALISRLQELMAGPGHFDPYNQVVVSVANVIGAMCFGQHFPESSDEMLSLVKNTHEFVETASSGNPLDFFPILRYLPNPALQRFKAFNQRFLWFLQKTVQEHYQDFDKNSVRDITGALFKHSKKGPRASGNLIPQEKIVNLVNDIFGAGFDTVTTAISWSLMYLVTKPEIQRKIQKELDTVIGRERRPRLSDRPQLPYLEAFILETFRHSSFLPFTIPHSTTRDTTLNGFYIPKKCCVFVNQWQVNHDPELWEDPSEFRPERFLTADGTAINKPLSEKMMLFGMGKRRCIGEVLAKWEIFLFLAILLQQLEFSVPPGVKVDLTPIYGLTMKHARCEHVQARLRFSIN
Kind of series: Inhibition of recombinant human CYP1A2 assessed as remaining activity at 10 uM after 20 mins by fluorescence assay. In kind it is ADME. The following applies: read-out: Activity.

The target of a further series is CYP2D6 (Homo sapiens, UniProt P10635). The experiment in a line: Inhibition of recombinant human CYP2D6 assessed as remaining activity at 10 uM after 20 mins by fluorescence assay. In kind it is ADME. The following applies: read-out: Activity.
Series [4] relates to HUVEC. Kind of series: Antiangiogenic activity in HUVEC assessed as tube formation at 1 uM after 16 to 18 hrs by microscopy relative to control. In kind it is functional, Homo sapiens. The essentials: (§1)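 Pooled HUVECs seeded at 40,000/well on wells coated with a 1:1 mix of Matrigel (10 mg/mL) and EBM-2/EGM-2 medium, coating set 1 h at 37 °C. Cells incubated 16–18 h, then fixed. Tube formation imaged by camera and quantified by image analysis.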

Series [5] relates to HUVEC. The experiment in a line: Antiangiogenic activity in HUVEC assessed as tube formation at 10 uM after 16 to 18 hrs by microscopy relative to control. In kind it is functional, Homo sapiens. The essentials: as §1
Series [6] has as its system HUVEC. The experiment in a line: Antiproliferative activity against Vegf-stimulated HUVEC at 0.1 uM after 24 hrs by WST-1 assay relative to control. In kind it is functional, Homo sapiens. The essentials:
(§2)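 Pooled HUVECs grown in 1:1 EBM-2 with EGM-2 supplements, used at passage eight or lower. Seeded at 10,000 cells/well on collagen type I-coated plates. After 24 h, treated 24 h with rhVEGF (20 ng/mL) plus compound. Proliferation read by Premix WST-1 assay.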
(Tetrazolium dyes change colour on reduction, which living cells bring about.)

For series [7], the system named is HUVEC. Kind of series: Antiproliferative activity against Vegf-stimulated HUVEC at 10 uM after 24 hrs by WST-1 assay relative to control. In kind it is functional, Homo sapiens. The gist of the method:
as §2

In series [8] the test system is HUVEC. Kind of series: Antiproliferative activity against Vegf-stimulated HUVEC at 1 uM after 24 hrs by WST-1 assay relative to control. The class given is functional, Homo sapiens. The gist of the method:
as §2

Series [9] in a line: Metabolic stability in human liver microsomes assessed as compound remaining at 2 uM after 30 mins by LC/MS/MS method. The class given is ADME, Microsome. To be noted: read-out: Stability. The essentials: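 Human liver microsomes (0.5 mg/ml) in 100 mM potassium phosphate pH 7.4, test compound final 2 µM. Pre-incubated 5 min at 37 °C, then started with NADPH regenerating solution. Stopped at a single 30 min point with 3 volumes ice-cold acetonitrile containing imipramine (80 ng/ml) as internal standard. Samples vortexed, centrifuged and analysed by LC/MS/MS.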

Sequence of CYP2C9 (P11712 whole entry): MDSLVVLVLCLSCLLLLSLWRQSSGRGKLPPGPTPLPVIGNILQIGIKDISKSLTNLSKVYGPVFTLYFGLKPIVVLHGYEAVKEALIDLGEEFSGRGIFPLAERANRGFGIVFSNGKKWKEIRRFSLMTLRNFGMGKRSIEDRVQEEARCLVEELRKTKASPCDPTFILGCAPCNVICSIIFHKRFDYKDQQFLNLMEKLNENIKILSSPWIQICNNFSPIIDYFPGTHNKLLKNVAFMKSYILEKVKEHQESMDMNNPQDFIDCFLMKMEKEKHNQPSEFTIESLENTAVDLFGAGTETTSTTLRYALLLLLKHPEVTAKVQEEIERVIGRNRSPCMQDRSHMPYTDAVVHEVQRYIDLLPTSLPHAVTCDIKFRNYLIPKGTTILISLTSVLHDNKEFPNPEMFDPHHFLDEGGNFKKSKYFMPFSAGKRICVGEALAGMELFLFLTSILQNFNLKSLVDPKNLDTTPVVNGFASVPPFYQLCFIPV
Sequence of CYP2C19 (P33261 whole entry): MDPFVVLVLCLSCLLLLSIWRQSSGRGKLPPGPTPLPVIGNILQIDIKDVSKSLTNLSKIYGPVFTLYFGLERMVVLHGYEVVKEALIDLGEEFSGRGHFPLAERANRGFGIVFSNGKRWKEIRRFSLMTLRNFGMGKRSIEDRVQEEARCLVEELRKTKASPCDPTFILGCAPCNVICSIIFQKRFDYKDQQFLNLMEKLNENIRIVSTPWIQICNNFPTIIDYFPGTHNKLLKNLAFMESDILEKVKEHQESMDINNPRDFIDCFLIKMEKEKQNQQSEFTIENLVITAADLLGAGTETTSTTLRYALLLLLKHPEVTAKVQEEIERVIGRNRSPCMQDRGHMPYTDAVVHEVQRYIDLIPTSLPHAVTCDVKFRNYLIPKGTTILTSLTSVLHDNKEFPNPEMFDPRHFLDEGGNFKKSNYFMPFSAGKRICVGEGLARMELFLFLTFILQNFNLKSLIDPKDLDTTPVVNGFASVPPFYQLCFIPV
T1 sequence (P35968 whole entry, the tested form may be a part): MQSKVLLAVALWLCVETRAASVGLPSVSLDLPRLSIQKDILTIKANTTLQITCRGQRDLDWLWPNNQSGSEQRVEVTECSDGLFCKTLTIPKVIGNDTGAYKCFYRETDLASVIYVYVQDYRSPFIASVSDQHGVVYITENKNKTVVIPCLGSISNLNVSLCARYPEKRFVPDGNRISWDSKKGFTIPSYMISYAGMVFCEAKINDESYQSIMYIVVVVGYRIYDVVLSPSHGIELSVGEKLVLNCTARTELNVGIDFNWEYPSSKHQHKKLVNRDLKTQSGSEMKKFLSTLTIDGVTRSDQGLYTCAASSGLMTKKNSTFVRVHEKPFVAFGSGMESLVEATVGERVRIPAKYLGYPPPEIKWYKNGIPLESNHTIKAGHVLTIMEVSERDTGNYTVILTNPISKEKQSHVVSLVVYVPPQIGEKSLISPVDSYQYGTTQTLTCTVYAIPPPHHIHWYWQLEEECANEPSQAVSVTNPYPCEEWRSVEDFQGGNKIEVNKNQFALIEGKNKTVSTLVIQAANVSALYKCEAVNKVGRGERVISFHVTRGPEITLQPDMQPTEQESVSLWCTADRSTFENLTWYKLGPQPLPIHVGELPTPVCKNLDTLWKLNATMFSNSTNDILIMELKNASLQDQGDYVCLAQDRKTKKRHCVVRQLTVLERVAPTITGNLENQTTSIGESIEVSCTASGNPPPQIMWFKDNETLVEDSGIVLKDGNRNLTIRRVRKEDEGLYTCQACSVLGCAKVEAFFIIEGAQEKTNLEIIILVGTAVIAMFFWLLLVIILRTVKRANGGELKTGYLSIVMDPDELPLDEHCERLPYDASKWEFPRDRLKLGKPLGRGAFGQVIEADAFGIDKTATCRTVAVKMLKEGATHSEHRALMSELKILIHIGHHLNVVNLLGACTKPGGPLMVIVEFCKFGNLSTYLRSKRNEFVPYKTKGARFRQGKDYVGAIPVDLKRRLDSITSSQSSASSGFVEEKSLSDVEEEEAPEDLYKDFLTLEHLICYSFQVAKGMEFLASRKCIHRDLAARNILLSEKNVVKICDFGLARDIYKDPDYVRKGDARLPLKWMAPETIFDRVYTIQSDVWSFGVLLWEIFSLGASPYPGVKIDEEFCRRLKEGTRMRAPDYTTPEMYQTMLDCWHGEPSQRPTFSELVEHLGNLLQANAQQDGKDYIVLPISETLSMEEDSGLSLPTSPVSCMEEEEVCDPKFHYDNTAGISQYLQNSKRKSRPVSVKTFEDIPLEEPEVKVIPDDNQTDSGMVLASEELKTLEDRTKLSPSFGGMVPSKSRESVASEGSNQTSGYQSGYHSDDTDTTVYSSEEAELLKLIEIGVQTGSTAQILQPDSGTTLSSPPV
Sequence of CYP3A4 (P08684 whole entry): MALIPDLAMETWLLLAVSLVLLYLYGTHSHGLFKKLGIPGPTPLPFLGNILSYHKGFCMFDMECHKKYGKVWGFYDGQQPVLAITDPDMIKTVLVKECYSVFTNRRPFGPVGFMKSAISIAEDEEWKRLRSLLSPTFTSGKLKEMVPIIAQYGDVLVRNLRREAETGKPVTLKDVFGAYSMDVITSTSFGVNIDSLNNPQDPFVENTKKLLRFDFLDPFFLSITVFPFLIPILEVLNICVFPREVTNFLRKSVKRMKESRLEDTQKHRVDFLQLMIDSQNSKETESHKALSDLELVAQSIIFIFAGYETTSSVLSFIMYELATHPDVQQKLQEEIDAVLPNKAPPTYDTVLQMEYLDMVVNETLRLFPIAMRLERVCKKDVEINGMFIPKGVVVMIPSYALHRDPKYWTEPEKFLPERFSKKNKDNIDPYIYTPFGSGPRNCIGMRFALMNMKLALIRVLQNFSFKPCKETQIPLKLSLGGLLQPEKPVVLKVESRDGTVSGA
Sequence of CYP2D6 (P10635 whole entry): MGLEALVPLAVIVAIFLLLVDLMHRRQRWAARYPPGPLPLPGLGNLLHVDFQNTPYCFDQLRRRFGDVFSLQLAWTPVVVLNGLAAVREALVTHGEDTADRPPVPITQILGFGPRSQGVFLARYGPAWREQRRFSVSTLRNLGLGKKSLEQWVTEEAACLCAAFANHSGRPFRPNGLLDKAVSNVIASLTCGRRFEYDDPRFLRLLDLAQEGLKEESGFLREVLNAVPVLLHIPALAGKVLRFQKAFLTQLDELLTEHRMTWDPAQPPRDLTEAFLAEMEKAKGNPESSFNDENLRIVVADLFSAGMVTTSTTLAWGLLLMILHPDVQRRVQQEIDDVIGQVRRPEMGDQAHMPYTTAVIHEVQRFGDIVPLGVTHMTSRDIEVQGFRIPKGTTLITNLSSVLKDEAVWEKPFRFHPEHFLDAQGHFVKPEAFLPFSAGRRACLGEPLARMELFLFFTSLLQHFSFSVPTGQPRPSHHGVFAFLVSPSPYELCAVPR

The term IC50 denotes the concentration that inhibits the measured activity by half. Turning to `CN1CCc2nc(-c3cc4ccccc4[nH]c3=O)[nH]c2C1`, the IC50 in series [1] and in series [2] was 1000 nM throughout.
Turning to `O=c1[nH]c2ccccc2cc1-c1nc2c([nH]1)CN(Cc1ccccc1)CC2`, in series [1], the IC50 came out at 6000 nM.
For `O=C(OCc1ccccc1)N1CCc2nc(-c3cc4ccccc4[nH]c3=O)[nH]c2C1`, in [1], the IC50 amounted to 600 nM.
Still for that read-out and setting: the figure for `O=c1[nH]c2ccccc2cc1-c1nc2c([nH]1)CN(C1CCNCC1)CC2` is 5000 nM.
As for `O=C(c1cccnc1)N1CCc2nc(-c3cc4ccccc4[nH]c3=O)[nH]c2C1`, the IC50 in series [1] stood at 200 nM.
As to `O=C(c1cccnc1)N1CCc2nc(-c3cc4c(F)cccc4[nH]c3=O)[nH]c2C1`, the IC50 in series [1] came out at 600 nM.
Turning to `O=C(c1cccnc1)N1CCc2nc(-c3cc4cc(F)ccc4[nH]c3=O)[nH]c2C1`, the remaining at 0.5 h, 10 µM in series [3] stood at 96%. In addition, the activity at 20 min, 10 µM at CYP3A4 worked out at 83%; on CYP2C19, 92%; on CYP2C9, 99%; on CYP1A2 it was 86%; at CYP2D6 it was 67%. Further, in series [1], the IC50 stood at 1 nM.
For the molecule `O=C(c1ccncc1)N1CCc2nc(-c3cc4ccccc4[nH]c3=O)[nH]c2C1`, the IC50 in [1] was determined as 200 nM.
For `O=C(c1ccncc1)N1CCc2nc(-c3cc4c(F)cccc4[nH]c3=O)[nH]c2C1`, the IC50 in series [1] was 800 nM.
Consider `O=C(c1ccncc1)N1CCc2nc(-c3cc4cc(F)ccc4[nH]c3=O)[nH]c2C1`, for which the Activity in the series on HUVEC [4] is 93%; in the series with HUVEC [5] it was 62%; in the series on HUVEC [6], 120%; in the series with HUVEC [7], 71%; in the series on HUVEC [8] it was 72%. The remaining at 0.5 h, 10 µM in series [3] was found to be 99%. Moreover, the activity at 20 min, 10 µM at CYP3A4 worked out at 89%; at CYP2C19, 77%; at CYP2C9, 53%; at CYP1A2, 96%; on CYP2D6, 90%. Further, the IC50 in [1] is 0.3 nM.
On to `O=C(c1ccc(CN2CCCCC2)cc1)N1CCc2nc(-c3cc4ccccc4[nH]c3=O)[nH]c2C1`, for which, in [1], the half-maximal inhibitory concentration (IC50) was determined as 1.3 nM.
For the molecule `O=C(c1ccc(CN2CCCCC2)cc1)N1CCc2nc(-c3cc4cc(F)ccc4[nH]c3=O)[nH]c2C1`, the Activity in the series on HUVEC [4] is listed as 102%; with HUVEC [5] it was 99%; in the series on HUVEC [6], 92.3%; in the series on HUVEC [7], 79%; in the series on HUVEC [8], 82%. Further, in series [9], the remaining at 0.5 h, 2 µM came to 92%. Also, the activity at 20 min, 10 µM on CYP3A4 is 16%; on CYP2C19, 100%; on CYP2C9, 94%; at CYP1A2, 89%; at CYP2D6, 100%. The IC50 in series [1] came to 4.9 nM.
For `CCN(CC)CC(=O)N1CCc2nc(-c3cc4ccccc4[nH]c3=O)[nH]c2C1`, the IC50 in series [1] came to 300 nM.
For `O=C(CN1CCOCC1)N1CCc2nc(-c3cc4ccccc4[nH]c3=O)[nH]c2C1`, in series [1], the IC50 came to 300 nM.
Take `O=C(CN1CCOCC1)N1CCc2nc(-c3cc4c(F)cccc4[nH]c3=O)[nH]c2C1`: the IC50 in series [1] was determined as 1100 nM.
Take `O=C(CN1CCOCC1)N1CCc2nc(-c3cc4cc(F)ccc4[nH]c3=O)[nH]c2C1`: the IC50 in series [1] is 4.3 nM.
Same read-out and setting: the figure for `O=C(CN1CCOCC1)N1CCc2nc(-c3cc4cc(Cl)ccc4[nH]c3=O)[nH]c2C1` is 35 nM; for `COc1ccc2[nH]c(=O)c(-c3nc4c([nH]3)CN(C(=O)CN3CCOCC3)CC4)cc2c1` it is 760 nM; for `CN1CCN(CC(=O)N2CCc3nc(-c4cc5ccccc5[nH]c4=O)[nH]c3C2)CC1` it is 300 nM.
`CN1CCN(CC(=O)N2CCc3nc(-c4cc5c(F)cccc5[nH]c4=O)[nH]c3C2)CC1`: in series [1], the IC50 worked out at 1050 nM.
For the molecule `CN1CCN(CC(=O)N2CCc3nc(-c4cc5cc(F)ccc5[nH]c4=O)[nH]c3C2)CC1`, in series [1], the IC50 was 13 nM.
Turning to `CN1CCN(CC(=O)N2CCc3nc(-c4cc5cc(Cl)ccc5[nH]c4=O)[nH]c3C2)CC1`, in [1], the IC50 was 19 nM.
In the case of `COc1ccc2[nH]c(=O)c(-c3nc4c([nH]3)CN(C(=O)CN3CCN(C)CC3)CC4)cc2c1`, the IC50 in [1] was 1100 nM.
In the case of `O=C(CN1CCCCC1)N1CCc2nc(-c3cc4ccccc4[nH]c3=O)[nH]c2C1`, the concentration for half-maximal inhibition (IC50) in series [1] was 16 nM.
`O=C(CN1CCCCC1)N1CCc2nc(-c3cc4c(F)cccc4[nH]c3=O)[nH]c2C1`: the IC50 in series [1] was 740 nM.
Consider `O=C(CN1CCCCC1)N1CCc2nc(-c3cc4cc(F)ccc4[nH]c3=O)[nH]c2C1`, for which the IC50 in [1] was determined as 8 nM.
Still for that read-out and setting: next, `O=C(CN1CCCCC1)N1CCc2nc(-c3cc4cc(Cl)ccc4[nH]c3=O)[nH]c2C1`: 22 nM.
For the molecule `COc1ccc2[nH]c(=O)c(-c3nc4c([nH]3)CN(C(=O)CN3CCCCC3)CC4)cc2c1`, the IC50 in series [1] was determined as 280 nM.
The same measure, in the same setting: the figure for `O=C(CN1CCCC1)N1CCc2nc(-c3cc4ccccc4[nH]c3=O)[nH]c2C1` is 400 nM; for `O=C(Cc1ccccn1)N1CCc2nc(-c3cc4ccccc4[nH]c3=O)[nH]c2C1` it is 1.3 nM.
Turning to `O=C(Cc1ccccn1)N1CCc2nc(-c3cc4cc(F)ccc4[nH]c3=O)[nH]c2C1`, the IC50 in series [1] was found to be 0.7 nM.
Turning to `O=C(Cc1ccncc1)N1CCc2nc(-c3cc4ccccc4[nH]c3=O)[nH]c2C1`, in [1], the concentration for half-maximal inhibition (IC50) is 6.7 nM.
As to `O=C(Cc1ccncc1)N1CCc2nc(-c3cc4cc(F)ccc4[nH]c3=O)[nH]c2C1`, the remaining at 0.5 h, 10 µM in [3] is 93%. Moreover, the activity at 20 min, 10 µM came out at 33% at CYP3A4; 35% at CYP2C19; 28% on CYP2C9; 58% on CYP1A2; 21% at CYP2D6. Further, the IC50 in [1] was 8.6 nM.
As to `O=C(Cc1ccncc1)N1CCc2nc(-c3cc4cc(Cl)ccc4[nH]c3=O)[nH]c2C1`, the IC50 in [1] amounted to 0.5 nM.
Consider `Cc1cccc(NC(=O)N2CCc3nc(-c4cc5ccccc5[nH]c4=O)[nH]c3C2)c1`, for which the IC50 in [1] amounted to 2.1 nM.
In the case of `COc1ccc(NC(=O)N2CCc3nc(-c4cc5ccccc5[nH]c4=O)[nH]c3C2)cc1`, in series [1], the IC50 was determined as 46 nM.
